Test results as given in ChEMBL document CHEMBL1275265, “Synthesis and biological evaluation of N-antipyrine-4-substituted amino-3-chloromaleimide derivatives” (Eur J Med Chem, 2010).
Values after ≈ are worked out from the molar mass of the structure shown. Active and inactive are the calls of the source. No cut-off for these calls is given here.

Legend:
[1] = system: Aspergillus niger; experiment: Antifungal activity against Aspergillus niger ATCC 9092 by agar dilution method; type: functional, organism-based
Summary of the method: (§1)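 Filamentous fungi (hyalohyphomycetes, dermatophytes) were grown on SDA. Spore suspensions were set to 1.0–5.0 × 10^6 spores/mL by hemocytometer count. 1 µL was inoculated onto 1 mL SDA slants holding compound at 10–100 µg/mL (two-fold DMSO dilutions, final DMSO ≤2%), then incubated at 28–30 °C. Drug-free blank and ketoconazole control included; repeated three times; MIC determined.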

[2] = system: Aspergillus flavus; experiment: Antifungal activity against Aspergillus flavus ATCC 9170 by agar dilution method; type: functional, organism-based; summary of the method: as §1
[3] = system: Bacillus cereus; experiment: Antibacterial activity against Bacillus cereus ATCC 14579 at < 100 ug/mL by agar dilution method; type: functional
Summary of the method: (§2)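 Agar dilution on 1 mL Mueller-Hinton agar slants. Compounds were serially two-fold diluted in DMSO (final DMSO ≤2%) to give 10–100 µg/mL in the medium. Bacteria were grown on MHA at 35 °C for 24 h, suspended in 0.86% saline at 1.5 × 10^8 cell/mL (0.5 McFarland), and 1 µL was added per slant. Slants were incubated at 35 °C. Drug-free blank included; each assay run three times; MIC recorded.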

[4] = system: Trichophyton rubrum; experiment: Antifungal activity against Trichophyton rubrum C137 by agar dilution method; type: functional; summary of the method: as §1
[5] = system: Pichia kudriavzevii; experiment: Antifungal activity against Candida krusei ATCC 6582 by agar dilution method; type: functional, organism-based
Summary of the method: (§3)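 Yeasts were grown on Sabouraud dextrose agar and adjusted to 1.0–5.0 × 10^6 cell/mL (0.5 McFarland). Agar dilution used 1 mL SDA slants holding two-fold DMSO dilutions of compound at 10–100 µg/mL, with final DMSO ≤2%. 1 µL of inoculum was added per slant, then incubated at 35 °C. Drug-free blank and ketoconazole positive control included; triplicate runs; MIC read.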

[6] = system: Rhizopus; experiment: Antifungal activity against Rhizopus CL35 by agar dilution method; type: functional; summary of the method: as §1
[7] = system: Cryptococcus neoformans; experiment: Antifungal activity against Cryptococcus neoformans ATCC 32264 by agar dilution method; type: functional; summary of the method: as §3
[8] = system: Escherichia coli; experiment: Antibacterial activity against Escherichia coli ATCC 11775 at < 100 ug/mL by agar dilution method; type: functional, organism-based; summary of the method: as §2
[9] = system: Trichophyton mentagrophytes; experiment: Antifungal activity against Trichophyton mentagrophytes ATCC 9972 by agar dilution method; type: functional; summary of the method: as §1
[10] = system: Mus musculus; experiment: Ratio of acetyl salicylic acid ID50 to compound ID50 for inhibition of acetic acid-induced abdominal contraction in ip dosed Swiss mouse; type: functional, Abdominal cavity
[11] = system: Salmonella typhimurium; experiment: Antibacterial activity against Salmonella Typhimurium ATCC 14028 at < 100 ug/mL by agar dilution method; type: functional, organism-based; details: Salmonella enterica subsp. enterica serovar Typhimurium; summary of the method: as §2
[12] = system: Mus musculus; experiment: Antinociceptive activity in ip dosed Swiss mouse assessed as inhibition of acetic acid-induced abdominal contraction administered 30 mins before acetic acid challenge measured after 20 mins; type: functional; details: Abdominal cavity, read-out: ID50 (the source's name)
Summary of the method: (§4)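 Writhing dose-response in mice: compounds at 0.1–10 mg/kg and standard drugs at 10–100 mg/kg, i.p. in Tween 80/saline, 30 min before i.p. 0.6% acetic acid. Constrictions and stretches were counted for 20 min at 20–22 °C, with six to eight animals per group. ID50 (dose halving the response versus control) was given as geometric mean with 95% confidence limits.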

[13] = system: Mus musculus; experiment: Antinociceptive activity in Swiss mouse assessed as inhibition of formalin-induced paw licking activity at 10 mg/kg, ip administered 30 mins before formalin challenge measured after 5 mins; type: functional; details: route intraperitoneal
Summary of the method: (§5)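 Formalin test in mice pretreated i.p. with vehicle or 10 mg/kg test agent 30 min before formalin injection. Animals were acclimatized 5 min in a glass cylinder with an angled mirror. Licking time was recorded for the early phase (0–5 min) and the late phase (15–30 min) after formalin. Values are mean ± S.E.M.; ANOVA with Dunnett's test.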

[14] = system: Nannizzia gypsea; experiment: Antifungal activity against Microsporum gypseum C115 by agar dilution method; type: functional; summary of the method: as §1
[15] = system: Mus musculus; experiment: Antinociceptive activity in Swiss mouse assessed as inhibition of acetic acid-induced abdominal contraction at 0.1 to 100 mg/kg, ip administered 30 mins before acetic acid challenge measured after 20 mins relative to control; type: functional, Abdominal cavity; details: dose mg/kg 0.1-100; route intraperitoneal; summary of the method: as §4
[16] = system: Staphylococcus saprophyticus; experiment: Antibacterial activity against Staphylococcus saprophyticus ATCC 35552 at < 100 ug/mL by agar dilution method; type: functional, organism-based; summary of the method: as §2
[17] = system: Candida albicans; experiment: Antifungal activity against Candida albicans ATCC 10231 by agar dilution method; type: functional, organism-based; summary of the method: as §3
[18] = system: Staphylococcus aureus; experiment: Antibacterial activity against Staphylococcus aureus ATCC 6538P at < 100 ug/mL by agar dilution method; type: functional, organism-based; summary of the method: as §2
[19] = system: Pseudomonas aeruginosa; experiment: Antibacterial activity against Pseudomonas aeruginosa ATCC 27853 at < 100 ug/mL by agar dilution method; type: functional, organism-based; summary of the method: as §2
[20] = system: Enterobacter cloacae; experiment: Antibacterial activity against Enterobacter cloacae ATCC 35030 at < 100 ug/mL by agar dilution method; type: functional, organism-based; summary of the method: as §2
[21] = system: Mus musculus; experiment: Antinociceptive activity in Swiss mouse assessed as inhibition of formalin-induced paw licking activity at 10 mg/kg, ip administered 30 mins before formalin challenge measured after 15 to 30 mins; type: functional; details: route intraperitoneal; summary of the method: as §5
[22] = system: Bacillus subtilis; experiment: Antibacterial activity against Bacillus subtilis ATCC 23858 at < 100 ug/mL by agar dilution method; type: functional, organism-based; summary of the method: as §2
[23] = Toxicity in Artemia salina assessed as mortality after 24 hrs; type: organism-based; details: in vivo
Summary of the method: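 Artemia salina hatched at pH 9.0 (Na2CO3), 25 °C, strong aeration, continuous light (2000 Lux). Phototropic nauplii were collected about 12 h after hatching, and groups of 10 were exposed per well to various compound concentrations for 24 h. Survivors were counted and % deaths calculated.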

[24] = system: Streptococcus agalactiae; experiment: Antibacterial activity against Streptococcus agalactiae ATCC 13813 at < 100 ug/mL by agar dilution method; type: functional; summary of the method: as §2
[25] = system: Proteus mirabilis; experiment: Antibacterial activity against Proteus mirabilis ATCC 25933 at < 100 ug/mL by agar dilution method; type: functional, organism-based; summary of the method: as §2
[26] = system: Aspergillus fumigatus; experiment: Antifungal activity against Aspergillus fumigatus ATCC 26934 by agar dilution method; type: functional; summary of the method: as §1
[27] = system: Microsporum canis; experiment: Antifungal activity against Microsporum canis C112 by agar dilution method; type: functional, organism-based; summary of the method: as §1
[28] = system: Mus musculus; experiment: Ratio of metamizole ID50 to compound ID50 for inhibition of acetic acid-induced abdominal contraction in ip dosed Swiss mouse; type: functional, Abdominal cavity
[29] = system: Mus musculus; experiment: Antinociceptive activity in Swiss mouse assessed as inhibition of acetic acid-induced writhing at 10 mg/kg, ip administered 30 mins before acetic acid challenge measured after 20 mins relative to control; type: functional; details: route intraperitoneal
Summary of the method: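 Mice were given 10 mg/kg i.p. in Tween 80/0.9% NaCl (Tween ≤5%) 30 min before i.p. 0.6% acetic acid, at 20–22 °C. Abdominal constrictions plus hind-limb stretching were counted cumulatively over 20 min in individual funnels. Groups of six, randomized and blinded. Inhibition was calculated versus vehicle controls (10 ml/kg i.p.); ANOVA with Dunnett's test.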

[30] = system: Mus musculus; experiment: Ratio of compound to acetyl salicylic acid activity against formalin-induced paw licking activity in Swiss mouse at 10 mg/kg, ip administered 30 mins before formalin challenge measured after 15 to 30 mins; type: functional; details: route intraperitoneal
[31] = species: Mus musculus; experiment: Antinociceptive activity in mouse assessed as inhibition of acetic acid-induced writhing; type: functional; details: read-out: ID50 (the source's name)
[32] = system: Staphylococcus aureus; experiment: Antibacterial activity against Staphylococcus aureus ATCC 6538P by agar dilution method; type: functional

| SMILES | Activity [1] | Activity [2] | Activity [3] | Activity [8] | Ratio [10] | Activity [11] | ED50 [12] [µmol/kg] | inhibition in vivo at 10 mg/kg [13] [%] | inhibition (INH) [15] [%] | Activity [16] | Activity [18] | Activity [19] | Activity [20] | inhibition in vivo at 10 mg/kg [21] [%] | Activity [22] | LC50 at 24 h [23] [µg/mL] | Activity [24] | Activity [25] | Ratio [28] | inhibition in vivo at 10 mg/kg [29] [%] | other results |
| --- | --- | --- | --- | --- | --- | --- | --- | --- | --- | --- | --- | --- | --- | --- | --- | --- | --- | --- | --- | --- | --- |
| Cc1c(N2C(=O)C(Cl)=C(Nc3ccc(Br)cc3)C2=O)c(=O)n(-c2ccccc2)n1C | Active | Active | inactive | inactive | 233 | inactive | 0.57 | 11.4 | 97.5 | inactive | inactive | inactive | inactive | 22.5 | inactive | > 1000 | inactive | inactive | 284 | 97.5 | MIC [4]: > 100 µg/mL; Activity [5]: Active; MIC [6]: 100 µg/mL (≈ 205 µM); MIC [7]: > 100 µg/mL; MIC [9]: > 100 µg/mL; MIC [14]: > 100 µg/mL; Activity [17]: Active; MIC [26]: > 100 µg/mL; Activity [27]: Active |
| Cc1c(N2C(=O)C(Cl)=C(Nc3ccc(Cl)c([N+](=O)[O-])c3)C2=O)c(=O)n(-c2ccccc2)n1C | – | – | inactive | inactive | 103 | inactive | 1.29 | 19.6 | 98.5 | inactive | inactive | inactive | inactive | 49 | inactive | 94.2 (≈ 193 µM) | inactive | inactive | 126 | 98.5 | Ratio [30]: 6 |
| Cc1c(N2C(=O)C(Cl)=C(Nc3ccc(F)cc3)C2=O)c(=O)n(-c2ccccc2)n1C | Active | Active | inactive | inactive | 182 | inactive | 0.73 | 28.9 | 96.7 | inactive | inactive | inactive | inactive | 4.5 | inactive | > 1000 | inactive | inactive | 222 | 93.2 | MIC [4]: > 100 µg/mL; Activity [5]: Active; MIC [6]: > 100 µg/mL; MIC [7]: > 100 µg/mL; MIC [9]: > 100 µg/mL; MIC [14]: 100 µg/mL (≈ 234 µM); Activity [17]: Active; MIC [26]: > 100 µg/mL; Activity [27]: Active |
| Cc1c(N2C(=O)C(Cl)=C(Cl)C2=O)c(=O)n(-c2ccccc2)n1C | – | – | inactive | inactive | – | inactive | 10.8 | – | 99 | inactive | inactive | inactive | inactive | – | inactive | – | inactive | inactive | – | 99 | ED50 [31]: 10.8 µmol/kg; MIC [32]: 250 µg/mL (≈ 710 µM) |
| Cc1c(N2C(=O)C(Cl)=C(Nc3ccc(Cl)cc3)C2=O)c(=O)n(-c2ccccc2)n1C | – | – | inactive | inactive | 33 | inactive | 4.05 | 28.2 | 97.4 | inactive | inactive | inactive | inactive | 29.3 | inactive | > 1000 | inactive | inactive | – | 97.4 | – |
| CC(=O)Oc1ccccc1C(=O)O [ASPIRIN] | – | – | – | – | – | – | – | 16 | 83 | – | – | – | – | 45 | – | – | – | – | – | 35 | – |
